Screens: PubChem, several laboratories
APP 5UTR inh = APP translation inhibition; SH-SY5Y APP 5'UTR-luciferase reporter, luminescence; inhibition, % at 2 µM; hit rate 0.82% among 190,000; AID 1285;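 active = inhibition above a set limit, derived from the sample mean plus 3 SD, cut at about 45% in these data; inconclusive = one replicate passes the limit while the other fails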
Jurkat NFkB inh = lowers PMA/ionomycin-induced NF-kB signal in Jurkat cells. hit rate 0.53% among 330,000. inhibition, % at 4 µM. AID 435003. PMA/ionomycin-induced NF-kB luciferase reporter, luminescence; in the data active = inhibition above about 50%
697 NFkB inh = lowers PMA/ionomycin-induced NF-kB signal in 697 B cells. hit rate 0.33% among 330,000. AID 435022. inhibition, % at 4 µM. 697 B-cell NF-kB luciferase reporter, 16 h; in the data active = inhibition above about 35%
H9c2 TAG inh = reduces triacylglycerol accumulation in H9c2 cells; AID 651582; inhibition, % at 12.5 µM; hit rate 0.66% among 230,000; Nile Red lipid (TAG) fluorescence; cells loaded with 200 µM oleic acid;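 active = pattern-corrected inhibition of lipid staining of at least 50% with the nuclear-stain viability signal not falling by more than 50%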;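 also: 0% = DMSO wells and 100% = triacsin C control wells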
Hep lipid drop = hepatic lipid droplet formation modulation; AML12 mouse hepatocytes, oleate lipid droplets, BODIPY imaging; inhibition, % at 6.5 µM; hit rate 0.4% among 240,000; AID 1656;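 active = lipid droplet intensity inhibited by at least 50%, with more than 500 cells counted; inconclusive = wells with under 300 cells, treated as cytotoxic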
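Assay system: AML12 mouse liver cells | Compound dosing: One dose, 6.5 µM compound | Read-out basis: Droplet intensity reduction, % inhibition | Measured by: Fluorescence imaging, 20x objective, two fields per well | Schedule: Overnight treatment with compound plus oleate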
aSyn UTR inh = 5' untranslated region of α-synuclein, MLPCN primary screen | AID 1813 | inhibition, % (tested at 7.5 µM) | hit rate 0.82% among 300,000 | alpha-synuclein 5'UTR reporter, inhibitor activity; in the data active = inhibition above about 60%; inconclusive = no clear call, values can overlap the other calls;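 also: H4 neuroglioblastoma cells stably carrying SNCA 5'UTR luciferase fusion; 0% = DMSO wells and 100% = positive control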
TAG conf = confirmation of triacylglycerol accumulation inhibitors; hit rate 71% among 990; shares compounds with H9c2 TAG inh; AID 651629; H9c2 lipid accumulation, Nile Red fluorescence; cells loaded with 200 µM oleic acid; inhibition, % at 12.5 µM;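 active = mean inhibition across replicates of 40% or more; inactive = mean inhibition below 40%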;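 also: plate controls were DMSO only wells for no effect and Triacsin C treated wells for full effect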
Numbers without * were called inactive; ? = inconclusive; / = no result given. An excerpt weighted towards active compounds, which were near 1.9% of everything screened.

SMILES | APP 5UTR inh | Jurkat NFkB inh | 697 NFkB inh | H9c2 TAG inh | Hep lipid drop | aSyn UTR inh | TAG conf
COc1ccc(OC)c(NC(=O)C2CC(=O)N(Cc3ccco3)C2)c1 (stereo unspecified) | / | 5 | 13 | 11 | / | / | /
COc1ccc(-c2sc3ccc(N4CCOCC4)cc3c2C#CC(C)(C)O)cc1 | / | -19 | -51 | 64* | / | / | 53*
Cc1nc(SCc2nc3ccccc3[nH]2)c2oc3ccccc3c2n1 | -20 | 5 | 12 | 6 | / | -16 | /
COc1ccc2cc3cc(C(=O)NCC4COc5ccccc5O4)oc3nc2c1 (stereo unspecified) | 20 | 5 | 2 | 57* | / | -16 | 33
COc1ccc(Nc2oc(-c3ccc(Cl)cc3)nc2C#N)cc1 | -14 | 10 | -91 | 54* | / | -77 | 52*
COc1cc2c3c(c1)c(C1=NC(=S)NC1=O)c(O)n3C(C)(C)C=C2C | 9 | -6 | 1 | 83* | 24 | 11 | 66*
CN(C)CCCNC(=O)C[C@H]1C[C@H](C(=O)N2CCCCC2)[C@@]2(C)c3[nH]c4cc(-c5ccco5)ccc4c3CCN2C1=O | / | / | 7 | 58* | / | / | 22
Cc1cc(C)c(S(=O)(=O)ON2C(=O)c3ccccc3C2=O)cc1C | -4 | 2 | -15 | / | / | -36 | /
CN=c1scc(C)n1/N=C/c1cc(Br)c(O)c(Br)c1 | 4 | -8 | 1 | -14 | 4 | -14 | /
C/C(=N\NC(=O)c1ccncc1)c1ccc(N2CCOCC2)cc1 | / | 0 | 0 | 14 | / | / | /
O=C(Cn1cc(COc2ccc3ccccc3c2)nn1)NS(=O)(=O)c1cccc(OC(F)F)c1 | / | / | / | 9 | / | / | /
COC(=O)c1ccc(C(=O)OC)c(NC(=O)CN2CCN(c3ccc(OC)cc3)CC2)c1 | 5 | 1 | 20 | 56* | -2 | -3 | 20
Cn1nnnc1Sc1ncnc2scc(-c3ccc(-c4ccccc4)cc3)c12 | / | 1 | 6 | 59* | / | / | 36
CCOc1cc(CNC(C)(C)C)ccc1OCC(=O)Nc1cccc(C(F)(F)F)c1 | -32 | 2 | -1 | 52* | 14 | -26 | 63*
CCNc1nc(SC(C)C(=O)Nc2ccccc2)nc(N(C)C)n1 (stereo unspecified) | 4 | 3 | -21 | 54* | 32 | 23 | 28
O=C(Cc1ccccc1)Nc1nc(-c2cccs2)cs1 | -14 | -16 | -1 | 62* | / | -136 | 32
Cc1ccc(CNC(=O)C2CCCN(c3ncnc4c3nc3n4CCCCC3)C2)cc1 (stereo unspecified) | / | 21 | -28 | / | -29 | 18 | /
O=C(COC(=O)Cn1cnc2ccccc2c1=O)Nc1ccccc1Sc1ccc(Cl)cc1 | 0 | 11 | -4 | / | -11 | 0 | /
C=CC[C@@H](CC(=O)N(CCO)Cc1ccccc1)C(=O)N[C@H](COC(=O)[C@@H](CC=C)CC(=O)OC(C)(C)C)Cc1ccccc1 | / | -1 | 14 | 50* | / | / | 70*
Cc1cccc(NC(=S)NCc2ccccc2Cl)c1C | / | -6 | -47 | -5 | -4 | -12 | /
CCOC(=O)c1c(C)nn(-c2ccc(NC(=O)c3c(C)noc3C)cc2)c1C | / | -19 | 6 | / | 2 | 51 | /
CC(=O)c1cccc(NC(=O)c2cccc3c(-c4cccnc4)coc23)c1 | / | / | / | 10 | / | / | /
COc1ccc(-c2oc3cc(O)c(OC)c(O)c3c(=O)c2OC)cc1 | / | 19 | -3 | / | 12 | -45 | /
Cc1ccc(-n2ncc3c(SCC(N)=O)ncnc32)cc1C | / | -85 | 11 | 7 | / | -119 | /
CCN(C(=O)COC(=O)c1ccc([N+](=O)[O-])o1)c1cccc2ccccc12 | / | -4 | 0 | 69* | / | / | 88*
SMILES | APP 5UTR inh | Jurkat NFkB inh | 697 NFkB inh | H9c2 TAG inh | Hep lipid drop | aSyn UTR inh | TAG conf
COc1cccc(C(=O)O[C@H]2[C@H](Cc3ccccc3)NS(=O)(=O)[C@H]3C[C@@H]4C=C[C@]23O4)c1 | / | -8 | 8 | 13 | / | / | /
O=[N+]([O-])c1ccc(/C=N/Nc2ncccc2[N+](=O)[O-])s1 | / | 7 | -69 | 64* | / | -9 | 33
O=C(c1cnccn1)N(Cc1cccs1)C1(C(=O)NC2CCCCC2)CCCCC1 | -11 | 18 | 17 | / | -14 | -5 | /
C=CC[C@H](CC(=O)OC(C)(C)C)C(=O)OC[C@H]1CCCN1C(=O)[C@H](CC=C)CC(=O)NCCO | / | -7 | 10 | 0 | / | / | /
O=C(NC(c1ccc(F)cc1)c1ccc2ccccc2n1)C1CCN(Cc2ccc3ccccc3n2)CC1 (stereo unspecified) | / | / | / | -8 | / | / | /
Clc1cccc(Nc2nc(-c3ccncc3)nc3ccccc23)c1 | / | -28 | 12 | 67* | 16 | 12 | 52*
COc1cccc(-c2ncc3ccccc3c2COC(=O)N2CCCCC2)c1 | / | 0 | -19 | 0 | / | / | /
O=C(CCl)Nc1cc2[nH]c(=O)[nH]c2cc1Br | -9 | 31 | -51 | 51* | 0 | -45 | 69*
COc1ccc(NC(=O)N(C)[C@H]2C[C@H]3c4[nH]c5ccc(-c6cccc(C)c6)cc5c4CCN3C[C@H]2[C@H](C)O)cc1 | / | / | / | 46 | / | / | /
CCOC(=O)c1cc(-c2ccccc2)sc1NC(=O)COC(=O)c1cccc(S(N)(=O)=O)c1 | -16 | -8 | 4 | 78* | 20 | 72* | 68*
CCC(=O)Nc1c(-c2ccc(OC)cc2)c(=O)c2ccccc2n1C | 0 | -9 | 15 | 61* | 2 | -17 | 4
COc1ccc(NC(=O)CCC(=O)NCc2ccco2)c([N+](=O)[O-])c1 | / | -21 | -23 | -5 | / | -4 | /
COc1ccc(CNC(=O)COc2ccc(Br)c(C)c2)cc1 | / | -16 | 0 | / | 3 | -4 | /
CCOc1ccc(-c2nnn(CC(=O)N3CCCC3)n2)cc1OCC | 15 | -4 | 7 | -16 | -10 | 27 | /
CCC(C)Cn1c(S(=O)(=O)O)nc2ccccc21 (stereo unspecified) | 3 | 5 | 8 | 8 | 5 | -4 | /
C=Cn1cc(CNC[C@H]2O[C@@H](n3ccc(N)nc3=O)[C@H](O)[C@@H]2O)c(C)n1 | / | / | / | 0 | / | / | /
